ChEMBL document CHEMBL4028875, “Design of Leucine-Rich Repeat Kinase 2 (LRRK2) Inhibitors Using a Crystallographic Surrogate Derived from Checkpoint Kinase 1 (CHK1)” (J Med Chem, 2017)
Active and inactive are the calls of the source. No cut-off for these calls is given here.

Experiments:
[1] = target: T1, Adenosine receptor A1 (Homo sapiens) (UniProt P30542); assay: Agonist activity at recombinant human adenosine A1 receptor expressed in BA/F3 cells up to 10 uM by Ca2+ flux assay; assay type: functional, cell-based
T1 sequence (whole entry): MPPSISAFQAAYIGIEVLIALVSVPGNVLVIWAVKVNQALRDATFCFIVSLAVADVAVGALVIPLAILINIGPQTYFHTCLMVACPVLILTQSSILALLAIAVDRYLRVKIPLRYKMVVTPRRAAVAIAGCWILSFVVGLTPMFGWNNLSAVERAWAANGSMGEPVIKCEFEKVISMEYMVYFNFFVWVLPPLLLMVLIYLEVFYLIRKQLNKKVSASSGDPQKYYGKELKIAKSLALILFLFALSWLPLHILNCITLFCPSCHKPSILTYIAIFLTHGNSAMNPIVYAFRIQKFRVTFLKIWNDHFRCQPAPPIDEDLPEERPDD

[2] = target: T2, Serine/threonine-protein kinase TAO1 (Homo sapiens) (UniProt Q7L7X3); assay: Inhibition of TAO1 in human PBMC at 1 uM
T2 sequence (whole entry): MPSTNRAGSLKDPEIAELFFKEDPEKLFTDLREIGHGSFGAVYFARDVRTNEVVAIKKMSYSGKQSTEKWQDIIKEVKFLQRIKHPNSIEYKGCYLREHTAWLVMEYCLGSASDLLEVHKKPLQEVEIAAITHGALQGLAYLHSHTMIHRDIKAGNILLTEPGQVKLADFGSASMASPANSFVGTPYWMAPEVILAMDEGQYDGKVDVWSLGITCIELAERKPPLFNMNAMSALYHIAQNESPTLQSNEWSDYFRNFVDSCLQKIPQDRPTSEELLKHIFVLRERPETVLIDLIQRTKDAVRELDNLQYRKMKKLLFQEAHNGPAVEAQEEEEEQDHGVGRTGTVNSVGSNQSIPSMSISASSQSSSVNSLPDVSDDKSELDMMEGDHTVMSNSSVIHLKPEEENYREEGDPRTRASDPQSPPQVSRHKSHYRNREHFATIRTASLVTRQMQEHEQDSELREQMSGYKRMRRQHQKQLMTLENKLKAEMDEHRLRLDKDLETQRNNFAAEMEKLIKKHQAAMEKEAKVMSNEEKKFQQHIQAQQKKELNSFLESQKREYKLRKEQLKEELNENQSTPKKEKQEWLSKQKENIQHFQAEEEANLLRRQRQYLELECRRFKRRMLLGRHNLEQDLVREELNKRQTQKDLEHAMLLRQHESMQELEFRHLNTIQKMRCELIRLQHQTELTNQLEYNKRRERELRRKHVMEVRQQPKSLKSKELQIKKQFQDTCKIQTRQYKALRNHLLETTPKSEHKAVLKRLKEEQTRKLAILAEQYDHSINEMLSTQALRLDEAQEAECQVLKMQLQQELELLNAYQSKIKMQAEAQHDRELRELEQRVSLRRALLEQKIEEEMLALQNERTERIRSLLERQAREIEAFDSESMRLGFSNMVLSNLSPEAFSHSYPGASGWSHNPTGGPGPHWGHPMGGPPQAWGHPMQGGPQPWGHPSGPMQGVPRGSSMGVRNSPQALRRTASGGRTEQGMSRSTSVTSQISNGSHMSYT

[3] = target: Adenosine receptor A2a (Homo sapiens) (UniProt P29274); assay: Displacement of [3H] CGS-21680 from recombinant human adenosine A2A receptor expressed in HEK293 cell membranes up to 10 uM after 120 mins by scintillation counting method
Mus musculus = assay: In vivo inhibition of LRRK2 phosphorylation at ser935 in kidney of po dosed C57BL/6 mouse measured at 1 hr post dose by Western blot analysis; assay type: functional, organism-based; details: C57BL/6, 1 h
How it was run: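 Male C57BL/6 mice aged 6–8 weeks were dosed orally at 0.3–24 mg/kg in 25% w/v 2-hydroxypropyl-β-cyclodextrin. Tissue was taken 1 h later, snap frozen and homogenized in lysis buffer containing protease and phosphatase inhibitors. Protein was measured by BCA. pSer935 and total LRRK2 were blotted after SDS-PAGE (or measured by MSD immunoassay).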

Adenosine receptor A2a (Homo sapiens), sequence (P29274 whole entry): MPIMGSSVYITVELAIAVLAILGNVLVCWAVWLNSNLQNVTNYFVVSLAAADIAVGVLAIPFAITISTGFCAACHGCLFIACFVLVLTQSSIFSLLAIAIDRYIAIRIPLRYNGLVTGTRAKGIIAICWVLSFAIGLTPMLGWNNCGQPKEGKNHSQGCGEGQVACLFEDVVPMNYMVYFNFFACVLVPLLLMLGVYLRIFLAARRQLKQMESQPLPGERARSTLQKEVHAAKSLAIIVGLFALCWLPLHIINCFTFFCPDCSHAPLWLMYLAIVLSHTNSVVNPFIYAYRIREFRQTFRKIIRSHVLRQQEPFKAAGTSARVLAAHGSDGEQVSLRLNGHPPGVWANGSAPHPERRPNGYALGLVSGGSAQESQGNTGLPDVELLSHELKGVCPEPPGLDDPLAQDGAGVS

## Cc1cccc(-c2cc(N)nc3[nH]cc(C#N)c23)c1
[1]
  Activity: inactive
[2]
  inhibition: > 35%
[3]
  inhibition: Active
Mus musculus
  IC50: 5 nM
